Broadly, the inhibition is the change of the read-out against control, counted positive when it falls. The MIC is the smallest concentration in the dilution series that meets the test's criterion for growth inhibition.

We go through 6 compounds from ChEMBL document CHEMBL2384957, “Synthesis and antimicrobical evaluation of a novel class of 1,3,4-thiadiazole: derivatives bearing 1,2,4-triazolo[1,5-a]pyrimidine moiety” (2013).

Values after ≈ are worked out from the molar mass of the structure shown.

What all share (assay type): functional
One experiment has as its system Cercospora beticola. Put plainly: Antifungal activity against Cercospora beticola assessed as inhibition of mycelia elongation rate at 50 ppm after 48 hrs relative to control. In a few lines: (§1)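 This was a mycelial growth assay on potato glucose agar. Samples were dissolved in DMF at 500 mg/L (stock), and 1 part solution was mixed with 9 parts thawed medium at 50 °C before plating. Solidified plates were inoculated with a 4 mm mycelium disk, inverted and incubated at 28 °C for 48 h. Medium without sample served as blank. Mycelial elongation radius was measured, in triplicate.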

The subject of the next experiment is Fusarium oxysporum. As to the kind of experiment: Antifungal activity against Fusarium oxysporum assessed as inhibition of mycelia elongation rate at 50 ppm after 48 hrs relative to control. In a few lines:
as §1

The subject of the next experiment is Rhizoctonia solani. As to the kind of experiment: Antifungal activity against Rhizoctonia solani assessed as inhibition of mycelia elongation rate at 50 ppm after 48 hrs relative to control. In a few lines:
as §1

The next experiment relates to Bacillus spizizenii. As to the kind of experiment: Antibacterial activity against Bacillus subtilis ATCC 6633 assessed as growth inhibition after 24 hrs by two-fold serial dilution method. Conditions: ATCC 6633, 24 h. Summed up:
(§2)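 MICs were determined by two-fold serial dilution in nutrient broth, following CLSI. The inoculum came from 24 h bacterial cultures on nutrient agar at 37 ± 1 °C and was adjusted in sterile saline to 1×10⁴–10⁵ CFU/mL. Tubes were incubated at 37 ± 1 °C. MIC was read visually after 24 h, with kanamycin as the reference standard.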

In a further experiment the test system is Escherichia coli. Put plainly: Antibacterial activity against Escherichia coli ATCC 35218 assessed as growth inhibition after 24 hrs by two-fold serial dilution method. Particulars: ATCC 35218, 24 h. Summed up: as §2
In another experiment the test system is Staphylococcus aureus. Put plainly: Antibacterial activity against Staphylococcus aureus ATCC 6538 assessed as growth inhibition after 24 hrs by two-fold serial dilution method. Conditions: ATCC 6538, 24 h. In a few lines: as §2
A short description of experiment [1]: Antifungal activity against Physalospora pyricola assessed as inhibition of mycelia elongation rate at 50 ppm after 48 hrs relative to control. Particulars: Botryosphaeria berengeriana. Summed up:
as §1

The next experiment deals with Pseudomonas fluorescens. As to the kind of experiment: Antibacterial activity against Pseudomonas fluorescens ATCC 13525 assessed as growth inhibition after 24 hrs by two-fold serial dilution method. Particulars: ATCC 13525, 24 h. In a few lines:
as §2

Experiment [2] can be described thus: Antifungal activity against Gibberella saubinettii assessed as inhibition of mycelia elongation rate at 50 ppm after 48 hrs relative to control. Particulars: Fusarium graminearum. In a few lines:
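Poisoned-agar mycelial growth test: sample dissolved in DMF at 500 mg/L, 1 mL mixed into 9 mL thawed potato glucose agar at 50 °C and poured into plates. A 4 mm mycelium disk was placed on each plate, inverted, incubated 28 °C for 48 h. Mycelial elongation radius (mm) measured against a sample-free medium blank; three replicates.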

In the case of `Cc1cc(C)n2nc(SCc3nnc(SCc4ccc(F)cc4F)s3)nc2n1`, the results for the inhibition at 50 ppm in the experiment on Cercospora beticola, in the experiment on Fusarium oxysporum and with Rhizoctonia solani were 64%, 56% and 79%, respectively. The MIC in the experiment with Bacillus spizizenii came out at 25 µg/mL (≈ 57.3 µM); in the experiment on Escherichia coli, 3.13 µg/mL (≈ 7.17 µM); with Staphylococcus aureus, 25 µg/mL (≈ 57.3 µM); with Pseudomonas fluorescens it was 12.5 µg/mL (≈ 28.6 µM). The figures for the inhibition in experiment [1] and in experiment [2] were 86% and 64%, respectively.

Regarding `Cc1cc(C)n2nc(SCc3nnc(SCc4cc(F)cc(F)c4)s3)nc2n1`, the inhibition at 50 ppm was determined as 61% in the experiment on Cercospora beticola, 38% with Fusarium oxysporum and 75% with Rhizoctonia solani. In addition, the minimum inhibitory concentration (MIC) in the experiment with Bacillus spizizenii was 50 µg/mL (≈ 115 µM); in the experiment on Escherichia coli, 25 µg/mL (≈ 57.3 µM); in the experiment on Staphylococcus aureus, > 100 µg/mL; in the experiment on Pseudomonas fluorescens, 12.5 µg/mL (≈ 28.6 µM). Also, the values for the inhibition in [1] and in experiment [2] were 68% and 41%, respectively.

As to `Cc1cc(C)n2nc(SCc3nnc(SCc4ccccc4Cl)s3)nc2n1`, the inhibition at 50 ppm in the experiment with Cercospora beticola came to 43%; in the experiment with Fusarium oxysporum, 40%; in the experiment with Rhizoctonia solani it was 61%. Further, the minimal inhibitory concentration (MIC) in the experiment with Bacillus spizizenii was > 100 µg/mL; in the experiment with Escherichia coli, 12.5 µg/mL (≈ 28.7 µM); in the experiment with Staphylococcus aureus, > 100 µg/mL; in the experiment with Pseudomonas fluorescens, 100 µg/mL (≈ 230 µM). Besides, the inhibition in [1] is 77%; in experiment [2], 45%.

As to `Cc1cc(C)n2nc(SCc3nnc(SCc4ccccc4Br)s3)nc2n1`, the results for the inhibition at 50 ppm with Cercospora beticola, in the experiment on Fusarium oxysporum and in the experiment on Rhizoctonia solani were 45%, 40% and 63%, respectively. Also, the MIC in the experiment on Bacillus spizizenii is > 100 µg/mL; with Escherichia coli it was 12.5 µg/mL (≈ 26.1 µM); in the experiment on Staphylococcus aureus, > 100 µg/mL; in the experiment with Pseudomonas fluorescens it was 25 µg/mL (≈ 52.1 µM). The results for the inhibition in experiment [1] and in [2] were 75% and 44%, respectively.

Consider `Cc1cc(C)n2nc(SCc3nnc(SCc4ccc(Br)cc4)s3)nc2n1`, for which the inhibition at 50 ppm with Cercospora beticola is 43%; with Fusarium oxysporum it was 62%; in the experiment with Rhizoctonia solani, 51%. Besides, the minimal inhibitory concentration (MIC) in the experiment on Bacillus spizizenii is > 100 µg/mL; in the experiment on Escherichia coli, 12.5 µg/mL (≈ 26.1 µM); in the experiment with Staphylococcus aureus, > 100 µg/mL; in the experiment on Pseudomonas fluorescens, 100 µg/mL (≈ 209 µM). Also, the inhibition came out at 76% in experiment [1] and 25% in [2].

For `COc1cccc(CSc2nnc(CSc3nc4nc(C)cc(C)n4n3)s2)c1`, the inhibition at 50 ppm with Cercospora beticola stood at 62%; in the experiment on Fusarium oxysporum, 44%; with Rhizoctonia solani, 49%. Also, the MIC in the experiment on Bacillus spizizenii was 50 µg/mL (≈ 116 µM); in the experiment with Escherichia coli, 25 µg/mL (≈ 58.1 µM); in the experiment with Staphylococcus aureus, 12.5 µg/mL (≈ 29 µM); with Pseudomonas fluorescens it was > 100 µg/mL. Also, the inhibition in [1] is 69%; in experiment [2] it was 67%.
